In ChEMBL document CHEMBL4689842, “EUbOPEN Chemogenomics Library wave 1” (2021):

Test system: U2OS
Assay: Multiplex assay against U2OS
Format: toxicity, cell-based
Conditions: human
Procedure, shortened: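 Tubulin, mitochondrial-mass and membrane-permeability phenotypes are per cents of healthy-nucleus cells. Cells were gated by CellPathfinder machine learning into Hoechst high-intensity objects or normal cells, normal cells into healthy, pyknosed or fragmented nuclei, and pyknosed cells into mitotic or apoptotic. Before that, live cells stained at seeding with Hoechst33342, BioTracker Green Microtubule Cytoskeleton Dye, MitoTracker Red and Annexin V Alexa Fluor 680 were imaged on a CQ1 microscope at 37°C and 5% CO2 after compound addition.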

[1] = 12 h, 1 µM, compound concentration 1 uM, replicate 1
[2] = 12 h, 1 µM, compound concentration 1 uM, replicate 2
[3] = 12 h, 10 µM, compound concentration 10 uM, replicate 1
[4] = 12 h, 10 µM, compound concentration 10 uM, replicate 2
[5] = 24 h, 1 µM, compound concentration 1 uM, replicate 1
[6] = 24 h, 1 µM, compound concentration 1 uM, replicate 2
[7] = 24 h, 10 µM, compound concentration 10 uM, replicate 1
[8] = 24 h, 10 µM, compound concentration 10 uM, replicate 2
[9] = 48 h, 1 µM, compound concentration 1 uM, replicate 1
[10] = 48 h, 1 µM, compound concentration 1 uM, replicate 2
[11] = 48 h, 10 µM, compound concentration 10 uM, replicate 1
[12] = 48 h, 10 µM, compound concentration 10 uM, replicate 2

C=CC(=O)Nc1cccc(Oc2nc(Nc3ccc(N4CCN(C)CC4)cc3OC)ncc2Cl)c1
Population Apoptotic (%) [1]: 67%
Population Fragmented Nuclei (%) [1]: 27%
Population Healthy Nuclei (%) [1]: 36%
Population Hoechst High Intensity Objects (%) [1]: 8%
Population Membrane Permeable-Phenotype (%) [1]: 17%
Population Mitochondria Different-Phenotype (%) [1]: 74%
Population Mitotic Cells (%) [1]: 32%
Population Normal (%) [1]: 92%
Population Pyknosed Nuclei (%) [1]: 36%
Population Tubulin-Different-Phenotype (%) [1]: 96%
Total Cell Count [1]: 140
Population Apoptotic (%) [2]: 73%
Population Fragmented Nuclei (%) [2]: 32%
Population Healthy Nuclei (%) [2]: 26%
Population Hoechst High Intensity Objects (%) [2]: 13%
Population Membrane Permeable-Phenotype (%) [2]: 19%
Population Mitochondria Different-Phenotype (%) [2]: 80%
Population Mitotic Cells (%) [2]: 26%
Population Normal (%) [2]: 86%
Population Pyknosed Nuclei (%) [2]: 41%
Population Tubulin-Different-Phenotype (%) [2]: 100%
Total Cell Count [2]: 107
Population Apoptotic (%) [3]: 58%
Population Fragmented Nuclei (%) [3]: 5%
Population Healthy Nuclei (%) [3]: 82%
Population Hoechst High Intensity Objects (%) [3]: 1%
Population Membrane Permeable-Phenotype (%) [3]: 35%
Population Mitochondria Different-Phenotype (%) [3]: 7%
Population Mitotic Cells (%) [3]: 41%
Population Normal (%) [3]: 98%
Population Pyknosed Nuclei (%) [3]: 12%
Population Tubulin-Different-Phenotype (%) [3]: 21%
Total Cell Count [3]: 152
Population Apoptotic (%) [4]: 25%
Population Fragmented Nuclei (%) [4]: 16%
Population Healthy Nuclei (%) [4]: 79%
Population Hoechst High Intensity Objects (%) [4]: 13%
Population Membrane Permeable-Phenotype (%) [4]: 43%
Population Mitochondria Different-Phenotype (%) [4]: 16%
Population Mitotic Cells (%) [4]: 75%
Population Normal (%) [4]: 86%
Population Pyknosed Nuclei (%) [4]: 4%
Population Tubulin-Different-Phenotype (%) [4]: 22%
Total Cell Count [4]: 113
Population Apoptotic (%) [5]: 91%
Population Fragmented Nuclei (%) [5]: 21%
Population Hoechst High Intensity Objects (%) [5]: 12%
Population Membrane Permeable-Phenotype (%) [5]: 70%
Population Mitochondria Different-Phenotype (%) [5]: 100%
Population Mitotic Cells (%) [5]: 8%
Population Normal (%) [5]: 87%
Population Pyknosed Nuclei (%) [5]: 61%
Total Cell Count [5]: 160
Population Apoptotic (%) [6]: 92%
Population Fragmented Nuclei (%) [6]: 35%
Population Healthy Nuclei (%) [6]: 17%
Population Hoechst High Intensity Objects (%) [6]: 14%
Population Membrane Permeable-Phenotype (%) [6]: 93%
Population Mitochondria Different-Phenotype (%) [6]: 93%
Population Mitotic Cells (%) [6]: 7%
Population Normal (%) [6]: 85%
Population Pyknosed Nuclei (%) [6]: 47%
Population Tubulin-Different-Phenotype (%) [6]: 100%
Total Cell Count [6]: 131
Population Apoptotic (%) [7]: 62%
Population Fragmented Nuclei (%) [7]: 5%
Population Healthy Nuclei (%) [7]: 89%
Population Hoechst High Intensity Objects (%) [7]: 3%
Population Membrane Permeable-Phenotype (%) [7]: 29%
Population Mitochondria Different-Phenotype (%) [7]: 9%
Population Mitotic Cells (%) [7]: 37%
Population Normal (%) [7]: 96%
Population Pyknosed Nuclei (%) [7]: 5%
Population Tubulin-Different-Phenotype (%) [7]: 18%
Total Cell Count [7]: 182
Population Apoptotic (%) [8]: 66%
Population Fragmented Nuclei (%) [8]: 10%
Population Healthy Nuclei (%) [8]: 84%
Population Hoechst High Intensity Objects (%) [8]: 16%
Population Membrane Permeable-Phenotype (%) [8]: 27%
Population Mitochondria Different-Phenotype (%) [8]: 17%
Population Mitotic Cells (%) [8]: 33%
Population Normal (%) [8]: 83%
Population Tubulin-Different-Phenotype (%) [8]: 17%
Total Cell Count [8]: 120

Cc1nc(N2CC[C@H](O)C2)ncc1-c1cc(C(F)(F)F)cc2[nH]ncc12
Population Apoptotic (%) [1]: 25%
Population Fragmented Nuclei (%) [1]: 2%
Population Healthy Nuclei (%) [1]: 93%
Population Hoechst High Intensity Objects (%) [1]: 3%
Population Membrane Permeable-Phenotype (%) [1]: 6%
Population Mitochondria Different-Phenotype (%) [1]: 24%
Population Mitotic Cells (%) [1]: 75%
Population Normal (%) [1]: 96%
Population Pyknosed Nuclei (%) [1]: 4%
Population Tubulin-Different-Phenotype (%) [1]: 22%
Total Cell Count [1]: 181
Population Apoptotic (%) [2]: 14%
Population Fragmented Nuclei (%) [2]: 4%
Population Healthy Nuclei (%) [2]: 89%
Population Hoechst High Intensity Objects (%) [2]: 11%
Population Membrane Permeable-Phenotype (%) [2]: 5%
Population Mitochondria Different-Phenotype (%) [2]: 28%
Population Mitotic Cells (%) [2]: 85%
Population Normal (%) [2]: 88%
Population Pyknosed Nuclei (%) [2]: 5%
Population Tubulin-Different-Phenotype (%) [2]: 19%
Total Cell Count [2]: 111
Population Apoptotic (%) [3]: 60%
Population Fragmented Nuclei (%) [3]: 6%
Population Healthy Nuclei (%) [3]: 88%
Population Hoechst High Intensity Objects (%) [3]: 1%
Population Membrane Permeable-Phenotype (%) [3]: 8%
Population Mitochondria Different-Phenotype (%) [3]: 22%
Population Mitotic Cells (%) [3]: 40%
Population Normal (%) [3]: 98%
Population Pyknosed Nuclei (%) [3]: 5%
Population Tubulin-Different-Phenotype (%) [3]: 26%
Total Cell Count [3]: 158
Population Apoptotic (%) [4]: 16%
Population Fragmented Nuclei (%) [4]: 9%
Population Healthy Nuclei (%) [4]: 84%
Population Hoechst High Intensity Objects (%) [4]: 12%
Population Membrane Permeable-Phenotype (%) [4]: 6%
Population Mitochondria Different-Phenotype (%) [4]: 31%
Population Mitotic Cells (%) [4]: 83%
Population Normal (%) [4]: 87%
Population Pyknosed Nuclei (%) [4]: 6%
Population Tubulin-Different-Phenotype (%) [4]: 41%
Total Cell Count [4]: 153
Population Apoptotic (%) [5]: 27%
Population Fragmented Nuclei (%) [5]: 1%
Population Healthy Nuclei (%) [5]: 94%
Population Hoechst High Intensity Objects (%) [5]: 1%
Population Membrane Permeable-Phenotype (%) [5]: 7%
Population Mitochondria Different-Phenotype (%) [5]: 25%
Population Mitotic Cells (%) [5]: 72%
Population Normal (%) [5]: 98%
Population Pyknosed Nuclei (%) [5]: 4%
Population Tubulin-Different-Phenotype (%) [5]: 24%
Total Cell Count [5]: 260
Population Apoptotic (%) [6]: 14%
Population Fragmented Nuclei (%) [6]: 3%
Population Healthy Nuclei (%) [6]: 92%
Population Hoechst High Intensity Objects (%) [6]: 6%
Population Membrane Permeable-Phenotype (%) [6]: 3%
Population Mitochondria Different-Phenotype (%) [6]: 24%
Population Mitotic Cells (%) [6]: 85%
Population Normal (%) [6]: 93%
Total Cell Count [6]: 121
Population Apoptotic (%) [7]: 27%
Population Fragmented Nuclei (%) [7]: 3%
Population Healthy Nuclei (%) [7]: 91%
Population Hoechst High Intensity Objects (%) [7]: 4%
Population Membrane Permeable-Phenotype (%) [7]: 5%
Population Mitochondria Different-Phenotype (%) [7]: 12%
Population Mitotic Cells (%) [7]: 72%
Population Normal (%) [7]: 95%
Population Pyknosed Nuclei (%) [7]: 4%
Population Tubulin-Different-Phenotype (%) [7]: 28%
Total Cell Count [7]: 173
Population Apoptotic (%) [8]: 21%
Population Fragmented Nuclei (%) [8]: 5%
Population Healthy Nuclei (%) [8]: 81%
Population Hoechst High Intensity Objects (%) [8]: 9%
Population Membrane Permeable-Phenotype (%) [8]: 13%
Population Mitochondria Different-Phenotype (%) [8]: 40%
Population Mitotic Cells (%) [8]: 78%
Population Normal (%) [8]: 90%
Population Pyknosed Nuclei (%) [8]: 12%
Population Tubulin-Different-Phenotype (%) [8]: 46%
Total Cell Count [8]: 141

Cc1ccccc1C(c1ccccc1C)N1C2CCC1CC(O)(c1ccccc1)C2 (configuration not stated)
Population Healthy Nuclei (%) [1]: 82%
Population Mitotic Cells (%) [1]: 66%
Population Normal (%) [1]: 89%
Total Cell Count [1]: 131
Population Healthy Nuclei (%) [2]: 81%
Population Mitotic Cells (%) [2]: 50%
Population Normal (%) [2]: 90%
Total Cell Count [2]: 80
Population Healthy Nuclei (%) [3]: 73%
Population Mitotic Cells (%) [3]: 64%
Population Normal (%) [3]: 96%
Total Cell Count [3]: 158
Population Healthy Nuclei (%) [4]: 81%
Population Mitotic Cells (%) [4]: 60%
Population Normal (%) [4]: 86%
Total Cell Count [4]: 71
Population Healthy Nuclei (%) [5]: 82%
Population Mitotic Cells (%) [5]: 88%
Population Normal (%) [5]: 97%
Total Cell Count [5]: 149
Population Healthy Nuclei (%) [6]: 77%
Population Mitotic Cells (%) [6]: 80%
Population Normal (%) [6]: 95%
Total Cell Count [6]: 89
Population Healthy Nuclei (%) [7]: 74%
Population Mitotic Cells (%) [7]: 65%
Total Cell Count [7]: 201
Population Healthy Nuclei (%) [8]: 65%
Population Mitotic Cells (%) [8]: 50%
Population Normal (%) [8]: 93%
Total Cell Count [8]: 85
Population Healthy Nuclei (%) [9]: 89%
Population Mitotic Cells (%) [9]: 68%
Total Cell Count [9]: 157
Population Healthy Nuclei (%) [10]: 88%
Population Mitotic Cells (%) [10]: 87%
Population Normal (%) [10]: 97%
Total Cell Count [10]: 98
Population Healthy Nuclei (%) [11]: 71%
Population Mitotic Cells (%) [11]: 43%
Population Normal (%) [11]: 95%
Total Cell Count [11]: 289
Population Healthy Nuclei (%) [12]: 68%
Population Mitotic Cells (%) [12]: 40%
Population Normal (%) [12]: 85%
Total Cell Count [12]: 141
